Source: PubChem BioAssay
CSC inhib – blocks cancer stem cells; cancer stem cell-like cells viability, luminescence; actives 1.1% (n = 300,000); inhibition, % at 7.5 µM; in the data active = inhibition above about 75%; tested in HMLE shEcad cells
SKKanGAS inh – inhibitors of SKKanGAS S. pyogenes growth in kanamycin (SK-promoter or general growth effect) | BacTiter-Glo, 6 h | inhibition, % at 7.5 µM | actives 1.3% (n = 300,000);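 active = mean replicate score, as percent of positive control median, at least 50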;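 note: strain carries kanamycin resistance gene driven by streptokinase promoter and grows in 40 µg/ml kanamycin; loss of luminescence reflects streptokinase promoter inhibition or plain growth inhibition; 0% = median of DMSO wells and 100% = positive control at its reference dose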
HIF act – HIF pathway transcriptional activation; U2OS HRE-luciferase reporter, luminescence; normalized: DMSO 0%, desferrioxamine 100%; actives 0.32% (n = 300,000); AID 1910; activation, % at 7.5 µM (by protocol);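 active = mean activation of at least 10% of the iron chelator positive control signal, with at least half of replicates also reaching 10%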
Beta apoptosis – beta cell apoptosis inhibition | INS-1E cytokine-induced death, ATP luminescence, 48 h; percent of positive-control rescue, neutral wells zero | actives 0.8% (n = 300,000) | protection from apoptosis, % (concentration not given with the values);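 active = Every replicate reaches about 75%, or at least half do and their mean reaches it too, limit read from the data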;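 note: 0% = cytokine-treated negative control wells and 100% = positive control rescue; higher means more ATP so stronger rescue from cytokine killing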
T cruzi repl – T. cruzi replication inhibition. T. cruzi beta-gal in NIH3T3, luminescence, 90 h. inhibition, % (concentration not given with the values). actives 1.4% (n = 300,000). AID 1885;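 active = mean inhibition across valid replicates above about 55%, limit read from the data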;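 note: signal also drops with host cell toxicity which is not excluded here; 0% = plate median of DMSO wells and 100% = zero luminescence signal; higher percent means less beta-gal luminescence so fewer parasites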
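Read-out: Parasite load inhibition, % | Test system: Mouse NIH/3T3 fibroblasts infected with β-gal-expressing T. cruzi Tulahuen C4 | Amount: 5,000 cells/well | Medium: DMEM, 2% fetal bovine serum | Signal: GalScreen β-gal luminescence, detergent lysis, 60 min | Timing: 3 h attach, ≥90 h co-culture | Also added: Tulahuen C4 trypomastigotes, 5000/well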
PfHsp90 set2 – reduces growth (ATP signal) of yeast expressing P. falciparum Hsp90; AID 504621; actives 0.32% (n = 310,000); inhibition, % at 9.4 µM; S. cerevisiae expressing PfHsp90, BacTiter-Glo ATP, 48 h; yeast lacking PDR1 and PDR3 efflux regulators;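 active = every replicate shows inhibition above about 80%, whatever the replicate mean, limit read from the data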;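 note: 0% = DMSO neutral controls and 100% = 20 µM radicicol positive controls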
* = called active by the depositor. The list is not random: actives were taken first. Their share in the collection is about 3.6%.

What do the screens show for `CCN(CC)P(c1n(C)cc[n+]1C)N(CC)CC`?
CSC inhib: -8; SKKanGAS inh: 1; HIF act: -1; Beta apoptosis: 2; T cruzi repl: -11; PfHsp90 set2: -12

How did Clc1ccc(C[n+]2c(-c3ccccc3)cc(-c3ccccc3)cc2-c2ccccc2)cc1 do in these assays?
CSC inhib: 5; SKKanGAS inh: 1; HIF act: 2; Beta apoptosis: 122*; T cruzi repl: 56*; PfHsp90 set2: 18

Results for Cc1ccccc1-c1ccc2n1Cc1cnnn1-c1ccccc1-2 ?
PfHsp90 set2: -39

Results for CCCCCc1cc(O)c2c3c(c(=O)oc2c1)CN(C)CC3 ?
CSC inhib: 84*; SKKanGAS inh: 8; HIF act: 1; Beta apoptosis: 10; T cruzi repl: 3; PfHsp90 set2: -11

How did CN1CCN(C(=O)COc2ccc(S(=O)(=O)N(C)Cc3ccccc3)cc2)CC1 do in these assays?
CSC inhib: 4; SKKanGAS inh: -9; HIF act: 0; Beta apoptosis: 0; T cruzi repl: 61*; PfHsp90 set2: 0

How did Cc1ccsc1C(=O)C1CCCN(Cc2c(C)nn(C(C)C)c2C)C1 (stereo not given) do in these assays?
SKKanGAS inh: -1; HIF act: 0; Beta apoptosis: 3; T cruzi repl: 62*; PfHsp90 set2: -14

Results for CC(C)c1ccc(N2C(=O)NC(=O)/C(=C\C=C\c3ccco3)C2=O)cc1 ?
CSC inhib: 99*; SKKanGAS inh: 7; HIF act: 1; Beta apoptosis: -18; T cruzi repl: -6

Results for CCCc1nc2ccc(Br)cc2c(=O)n1-c1ccc([N+](=O)[O-])c(C(F)(F)F)c1 ?
CSC inhib: 127*; SKKanGAS inh: 22; HIF act: -1; Beta apoptosis: 99*; T cruzi repl: 56*; PfHsp90 set2: 12

How did COc1cccc(-n2c(O)c(C=NCCN3CCNCC3)c(=O)[nH]c2=S)c1 do in these assays?
CSC inhib: -3; SKKanGAS inh: 6; HIF act: 0; Beta apoptosis: -2; T cruzi repl: -8; PfHsp90 set2: 6

What do the screens show for `COc1ccc(OC)c(NC2=NCCCS2)c1`?
CSC inhib: 4; SKKanGAS inh: -3; HIF act: 37*; Beta apoptosis: -2; T cruzi repl: -14; PfHsp90 set2: 41

What do the screens show for `C[C@@H]1CCC2[C@@H](C)C(=O)O[C@@H]3OC4(C)CCC1[C@@]23OO4` (stereo not given in full)?
CSC inhib: 23; Beta apoptosis: 10

Results for COC(=O)C1=C(c2ccc(-c3ccccc3)c(F)c2)C[C@@H]2CC[C@H]1N2C(=O)NCCOc1ccc(OC)cc1 ?
CSC inhib: 11; Beta apoptosis: 23; PfHsp90 set2: 2

How did CC(C(=O)c1ccc(Cl)cc1Cl)n1cncn1 (stereo not given) do in these assays?
CSC inhib: 1; SKKanGAS inh: -4; HIF act: 0; Beta apoptosis: -5; T cruzi repl: -10; PfHsp90 set2: 1

What do the screens show for `Nc1ccccc1C(=O)OCCc1ccccc1`?
CSC inhib: 2; Beta apoptosis: 1; PfHsp90 set2: -35

How did C[C@@H]1C[C@@H]([C@H](O)CC2CC(=O)NC(=O)C2)C(=O)[C@@H](C)C1 do in these assays?
CSC inhib: 63; Beta apoptosis: 59; PfHsp90 set2: active

Results for CC(=O)OC1(C)CC(C)C(=O)C(C(O)CC2CC(=O)NC(=O)C2)C1 (stereo not given) ?
PfHsp90 set2: 105*

What do the screens show for `CC1CN(c2ccccn2)C(C)CN1C(=O)C(O)(c1ccccc1)c1ccccc1` (stereo not given)?
PfHsp90 set2: 2

How did CCOc1ccc(-c2cc(C)[n+](CCO)c(-c3ccc(OCC)cc3)c2)cc1 do in these assays?
SKKanGAS inh: -19; HIF act: 0; Beta apoptosis: 37; T cruzi repl: 72*; PfHsp90 set2: -3

What do the screens show for `CCn1nc(-c2cccs2)nc2c(=O)n(C)c(=O)nc1-2`?
PfHsp90 set2: 108*

How did Cc1ccsc1C(=O)C1CCCN(Cc2cnc(N3CCCC3)s2)C1 (stereo not given) do in these assays?
CSC inhib: 10; SKKanGAS inh: 8; HIF act: 0; Beta apoptosis: 0; T cruzi repl: 63*; PfHsp90 set2: 18

What do the screens show for `CC(C)(C)C(O)C(Oc1ccc(Cl)cc1)n1cncn1` (stereo not given)?
CSC inhib: 7; SKKanGAS inh: 3; HIF act: 0; T cruzi repl: 60*; PfHsp90 set2: 102*

Results for CC(C)Cc1nnc(NC(=O)CCC(=O)N2CCC3(CC2)OCCO3)s1 ?
CSC inhib: -18; SKKanGAS inh: 1; HIF act: 21*; T cruzi repl: -5; PfHsp90 set2: 0

What do the screens show for `Cc1ccccc1-n1c(O)c(C(c2ccncc2)c2c(O)n(-c3ccccc3C)c(=O)[nH]c2=O)c(=O)[nH]c1=O`?
CSC inhib: -9; SKKanGAS inh: -5; HIF act: 3; Beta apoptosis: 1; T cruzi repl: 4; PfHsp90 set2: -8

How did O=C([O-])c1ccc(-[n+]2c(-c3ccccc3)cc(-c3ccccc3)cc2-c2ccccc2)cc1 do in these assays?
CSC inhib: -9; SKKanGAS inh: -1; HIF act: 0; Beta apoptosis: 12; T cruzi repl: 31; PfHsp90 set2: 9

How did O=C(OC1CCN(CCCl)CC1)C(c1ccccc1)c1ccccc1 do in these assays?
CSC inhib: 5; Beta apoptosis: -5; PfHsp90 set2: 13

How did CN1CCc2nc(SCc3ccccc3Br)c(C#N)cc2C1 do in these assays?
CSC inhib: 27; SKKanGAS inh: 17; HIF act: 0; Beta apoptosis: -1; T cruzi repl: 52; PfHsp90 set2: 3

What do the screens show for `O=C1NC(=O)N(Cc2ccco2)C(=O)/C1=C\c1cccn1CCOc1ccc(Cl)cc1`?
CSC inhib: 37; SKKanGAS inh: -6; HIF act: 0; Beta apoptosis: 1; T cruzi repl: 1; PfHsp90 set2: -7

Results for COc1ccc(-n2c(/C=C/c3ccc(O)c(OC)c3)nc3ccccc3c2=O)cc1 ?
CSC inhib: 15; SKKanGAS inh: 91*; HIF act: -29; Beta apoptosis: 17; T cruzi repl: -7; PfHsp90 set2: -16

What do the screens show for `COc1ccc(NS(=O)(=O)c2ccc(OCC(=O)N3CCN(C)CC3)cc2)cc1Cl`?
CSC inhib: 3; SKKanGAS inh: 0; HIF act: 0; Beta apoptosis: -4; T cruzi repl: 58*; PfHsp90 set2: -50
